≈ marks a conversion by molar mass, not a printed value. Calls of active or inactive are those of the source. No cut-off for these calls is given here.
Assays:
[1] = Antifungal activity against Rhizopus microsporus UTHSC R-3466 by broth microdilution method; type: functional
How it was run: (§1)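 CLSI broth microdilution reference method for molds, run on clinical R. microsporus isolates. Isolates were stored at −80°C and subcultured on potato dextrose agar at 35°C before testing. Breakpoints: intermediate 2 μg/ml, resistant ≥4 μg/ml.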

[2] = Antifungal activity against Rhizopus microsporus UTHSC 01-983 by broth microdilution method; type: functional; how it was run: as §1
[3] = Antifungal activity against Rhizopus microsporus FMR 3542 by broth microdilution method; type: functional; how it was run: as §1
[4] = Antifungal activity against Rhizopus microsporus CBS 102277 by broth microdilution method; type: functional; how it was run: as §1
[5] = Antifungal activity against Rhizopus microsporus IHEM 5234 by broth microdilution method; type: functional; how it was run: as §1
[6] = Antifungal activity against Rhizopus microsporus IHEM 13311 by broth microdilution method; type: functional
How it was run: (§2)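 Clinical isolates kept at −80°C and subcultured on potato dextrose agar at 35°C before testing. MICs were determined by broth microdilution following the CLSI reference guidelines for filamentous fungi (molds), as part of a 15-strain panel tested against seven antifungal agents.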

[7] = Antifungal activity against Rhizopus microsporus IHEM 15210 by broth microdilution method; type: functional; how it was run: as §2
[8] = Antifungal activity against Rhizopus microsporus UTHSC 03-1802 by broth microdilution method; type: functional; how it was run: as §2
[9] = Antifungal activity against Rhizopus microsporus UTHSC 04-3294 by broth microdilution method; type: functional; how it was run: as §2
[10] = Antifungal activity against Rhizopus microsporus UTHSC 07-371 by broth microdilution method; type: functional; how it was run: as §2
[11] = Drug level in serum of OF1 mouse infected with Rhizopus microsporus FMR 3542 at 40 mg/kg, po QD measured after 3 hrs post last dose; type: ADME, organism-based; parameters: dose 40 mg/kg, route oral; settings: read-out: Drug uptake
How it was run: (§3)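 Immunosuppressed OF1 mice were infected i.v. (5 per group) and dosed orally at 40 mg/kg once daily or 20 mg/kg twice daily for 5 days. Sera were taken 3 h and 24 h after the last dose. Drug was measured by agar bioassay with Candida parapsilosis ATCC 22019 in yeast nitrogen broth, against standards of 0.125–10 μg/ml. Samples were run in duplicate, and the mean of four zone readings was read from the standard curve.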

[12] = Drug level in serum of OF1 mouse infected with Rhizopus microsporus UTHSC 01-983 at 20 mg/kg, po BID for 5 days measured after 3 hrs post last dose; type: ADME, organism-based; parameters: dose 20 mg/kg, route oral; settings: read-out: Drug uptake; how it was run: as §3
[13] = Drug level in serum of OF1 mouse infected with Rhizopus microsporus UTHSC 01-983 at 40 mg/kg, po QD for 5 days measured after 3 hrs post last dose; type: ADME, organism-based; parameters: dose 40 mg/kg, route oral; settings: read-out: Drug uptake; how it was run: as §3
[14] = Drug level in serum of OF1 mouse infected with Rhizopus microsporus FMR 3542 at 20 mg/kg, po BID for 5 days measured after 3 hrs post last dose; type: ADME, organism-based; parameters: dose 20 mg/kg, route oral; settings: read-out: Drug uptake; how it was run: as §3
[15] = Drug level in serum of OF1 mouse infected with Rhizopus microsporus FMR 3542 at 40 mg/kg, po QD measured after 24 hrs post last dose; type: ADME, organism-based; parameters: dose 40 mg/kg, route oral; settings: read-out: Drug uptake; how it was run: as §3
[16] = Drug level in serum of OF1 mouse infected with Rhizopus microsporus UTHSC 01-983 at 20 mg/kg, po BID for 5 days measured after 24 hrs post last dose; type: ADME, organism-based; parameters: dose 20 mg/kg, route oral; settings: read-out: Drug uptake; how it was run: as §3
[17] = Drug level in serum of OF1 mouse infected with Rhizopus microsporus UTHSC 01-983 at 40 mg/kg, po QD for 5 days measured after 24 hrs post last dose; type: ADME, organism-based; parameters: dose 40 mg/kg, route oral; settings: read-out: Drug uptake; how it was run: as §3
[18] = Drug level in serum of OF1 mouse infected with Rhizopus microsporus FMR 3542 at 20 mg/kg, po BID for 5 days measured after 24 hrs post last dose; type: ADME, organism-based; parameters: dose 20 mg/kg, route oral; settings: read-out: Drug uptake; how it was run: as §3
Rhizopus microsporus [19] = assay: Antifungal activity against Rhizopus microsporus FMR 3542 infected in OF1 mouse assessed as reduction in fungal load in brain at 40 mg/kg, QD for 5 days; type: functional, organism-based; parameters: dose 40 mg/kg
How it was run: (§4)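 Male OF1 mice (30 g) were immunosuppressed 1 day before infection with cyclophosphamide 200 mg/kg i.p. plus 5-fluorouracil 150 mg/kg i.v., then given 2 × 10^3 CFU i.v. (IHEM 4770: 1 × 10^4 CFU). Oral dosing was 40 mg/kg once daily or 20 mg/kg twice daily, starting 24 h post-challenge; ceftazidime s.c. was given on days 1–7. […], 10 mice per group were killed, and brain and kidney homogenates were plated on PDA (18–24 h, 35°C) for CFU.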

Rhizopus microsporus [20] = assay: Antifungal activity against Rhizopus microsporus IHEM 4770 infected in OF1 mouse assessed as reduction in fungal load in brain at 40 mg/kg, QD for 5 days; type: functional, organism-based; parameters: dose 40 mg/kg; how it was run: as §4
Rhizopus microsporus [21] = assay: Antifungal activity against Rhizopus microsporus IHEM 4770 infected in OF1 mouse assessed as reduction in fungal load in brain at 20 mg/kg, QD for 5 days; type: functional, organism-based; parameters: dose 20 mg/kg
Rhizopus microsporus [22] = assay: Antifungal activity against Rhizopus microsporus UTHSC 01-983 infected in OF1 mouse assessed as reduction in fungal load in brain at 20 mg/kg, QD for 5 days; type: functional, organism-based; parameters: dose 20 mg/kg
Rhizopus microsporus [23] = assay: Antifungal activity against Rhizopus microsporus UTHSC R-3466 infected in OF1 mouse assessed as reduction in fungal load in kidney at 20 mg/kg, QD for 5 days; type: functional, organism-based; parameters: dose 20 mg/kg
[24] = Antifungal activity against Rhizopus microsporus IHEM 18821 by broth microdilution method; type: functional; how it was run: as §2
[25] = Antifungal activity against Rhizopus microsporus IHEM 13267 by broth microdilution method; type: functional; how it was run: as §2
[26] = Antifungal activity against Rhizopus microsporus IHEM 9503 by broth microdilution method; type: functional; how it was run: as §2
[27] = Antifungal activity against Rhizopus microsporus IHEM 10123 by broth microdilution method; type: functional; how it was run: as §2
[28] = Antifungal activity against Rhizopus microsporus IHEM 4770 by broth microdilution method; type: functional; how it was run: as §2

Compound: C[C@@H](c1ncncc1F)[C@](O)(Cn1cncn1)c1ccc(F)cc1F
- MIC [1]: 4 µg/mL (≈ 11.5 µM)
- MIC [2]: 4 µg/mL (≈ 11.5 µM)
- MIC [3]: 4 µg/mL (≈ 11.5 µM)
- MIC [4]: 4 µg/mL (≈ 11.5 µM)
- MIC [5]: 4 µg/mL (≈ 11.5 µM)

Compound: CC[C@@H]([C@H](C)O)n1ncn(-c2ccc(N3CCN(c4ccc(OC[C@@H]5CO[C@@](Cn6cncn6)(c6ccc(F)cc6F)C5)cc4)CC3)cc2)c1=O [POSACONAZOLE]
- MIC [6]: 0.5 µg/mL (≈ 0.713 µM)
- MIC [7]: 0.5 µg/mL (≈ 0.713 µM)
- MIC [1]: 0.25 µg/mL (≈ 0.357 µM)
- MIC [8]: 0.25 µg/mL (≈ 0.357 µM)
- MIC [9]: 0.25 µg/mL (≈ 0.357 µM)
- MIC [10]: 0.25 µg/mL (≈ 0.357 µM)
- MIC [2]: 0.25 µg/mL (≈ 0.357 µM)
- concentration at 3 h [11]: 5310 ng/mL
- concentration at 3 h [12]: 7600 ng/mL
- concentration at 3 h [13]: 5960 ng/mL
- concentration at 3 h [14]: 8040 ng/mL
- concentration at 24 h [15]: 950 ng/mL
- concentration at 24 h [16]: 2040 ng/mL
- concentration at 24 h [17]: 1050 ng/mL
- concentration at 24 h [18]: 2150 ng/mL
- Activity (Rhizopus microsporus [19]): Active
- Activity (Rhizopus microsporus [20]): Active
- Activity (Rhizopus microsporus [21]): Active
- Activity (Rhizopus microsporus [22]): Active
- Activity (Rhizopus microsporus [23]): Active
- MIC [3]: 2 µg/mL (≈ 2.85 µM)
- MIC [4]: 0.5 µg/mL (≈ 0.713 µM)
- MIC [24]: 1 µg/mL (≈ 1.43 µM)
- MIC [25]: 0.5 µg/mL (≈ 0.713 µM)
- MIC [26]: 0.5 µg/mL (≈ 0.713 µM)
- MIC [27]: 1 µg/mL (≈ 1.43 µM)
- MIC [28]: 2 µg/mL (≈ 2.85 µM)
- MIC [5]: 0.25 µg/mL (≈ 0.357 µM)

Compound: C[C@@H]1[C@H](O)[C@@H](C)/C=C/C=C/C=C/C=C/C=C/C=C/C=C/[C@H](O[C@@H]2O[C@H](C)[C@@H](O)[C@H](N)[C@@H]2O)C[C@@H]2O[C@](O)(C[C@@H](O)C[C@@H](O)[C@H](O)CC[C@@H](O)C[C@@H](O)CC(=O)O[C@H]1C)C[C@H](O)[C@H]2C(=O)O
- MIC [6]: 0.5 µg/mL (≈ 0.541 µM)
- MIC [7]: 0.5 µg/mL (≈ 0.541 µM)
- MIC [1]: 0.5 µg/mL (≈ 0.541 µM)
- MIC [8]: 1 µg/mL (≈ 1.08 µM)
- MIC [9]: 1 µg/mL (≈ 1.08 µM)
- MIC [10]: 1 µg/mL (≈ 1.08 µM)
- MIC [2]: 0.5 µg/mL (≈ 0.541 µM)
- MIC [3]: 0.5 µg/mL (≈ 0.541 µM)
- MIC [4]: 0.5 µg/mL (≈ 0.541 µM)
- MIC [24]: 0.5 µg/mL (≈ 0.541 µM)
- MIC [25]: 0.5 µg/mL (≈ 0.541 µM)
- MIC [26]: 0.5 µg/mL (≈ 0.541 µM)
- MIC [27]: 0.5 µg/mL (≈ 0.541 µM)
- MIC [28]: 0.5 µg/mL (≈ 0.541 µM)
- MIC [5]: 0.5 µg/mL (≈ 0.541 µM)

Compound: CCC(C)n1ncn(-c2ccc(N3CCN(c4ccc(OCC5COC(Cn6cncn6)(c6ccc(Cl)cc6Cl)O5)cc4)CC3)cc2)c1=O (stereo not drawn)
- MIC [6]: 1 µg/mL (≈ 1.42 µM)
- MIC [7]: 1 µg/mL (≈ 1.42 µM)
- MIC [1]: 1 µg/mL (≈ 1.42 µM)
- MIC [8]: 1 µg/mL (≈ 1.42 µM)
- MIC [9]: 1 µg/mL (≈ 1.42 µM)
- MIC [10]: 1 µg/mL (≈ 1.42 µM)
- MIC [2]: 1 µg/mL (≈ 1.42 µM)
- MIC [3]: 1 µg/mL (≈ 1.42 µM)
- MIC [4]: 1 µg/mL (≈ 1.42 µM)
- MIC [24]: 2 µg/mL (≈ 2.83 µM)
- MIC [25]: 1 µg/mL (≈ 1.42 µM)
- MIC [26]: 4 µg/mL (≈ 5.67 µM)
- MIC [27]: 2 µg/mL (≈ 2.83 µM)
- MIC [28]: 2 µg/mL (≈ 2.83 µM)
- MIC [5]: 1 µg/mL (≈ 1.42 µM)

Source: ChEMBL document CHEMBL1649290, “Correlation of in vitro activity, serum levels, and in vivo efficacy of posaconazole against Rhizopus microsporus in a murine disseminated infection” (Antimicrob Agents Chemother, 2009)
